Shown are actives, neighbours in structure and some others; about 3.9% of the full set was active somewhere.
XBP1 UPR activ – activators of adaptive XBP1 UPR arm, primary screen, cell-based, CHO-XBP1 luciferase reporter, luminescence, uHTS. AID 463104, 2010. 330,000 compounds, 0.33% hits. IRE1-XBP1 UPR activation; percent of tunicamycin response, DMSO as zero. activation, % at 20 µM;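 active = versus positive control, 20 µM dose yields 30% or more activation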;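 note: 100% = tunicamycin at 10 µg/mL and 0% = DMSO only wells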
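Material: CHO cell line with stable XBP1 luciferase reporter; schedule: 16-18 h cell attachment at 37 °C, then 6 h compound exposure; signal: glow luminescence from Steady-Glo reagent; medium: serum-containing F12 medium, 10% FBS; benchmarks: tunicamycin 10 µg/mL and vehicle-only wells; read-out: percent activation relative to tunicamycin reference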
Jurkat NFkB inh – inhibitors of induced NF-kB luciferase reporter, primary screen, TCR NF-kB activation inhibitor project, cell-based, luminescence, uHTS. inhibition, % at 4 µM. 330,000 compounds, 0.53% hits. Jurkat, PMA/ionomycin-induced NF-kB luciferase reporter; in the data active = inhibition above about 50%
CHOP UPR activ – activators of apoptotic CHOP UPR arm, primary screen, cell-based, CHO-CHOP luciferase reporter, luminescence, uHTS; UPR activation; percent of tunicamycin response over DMSO baseline; 330,000 compounds, 0.34% hits; activation, % at 10 µM; AID 449763, 2010;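 active = at 10 µM dose, activation of 40% or more, normalized to positive control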;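 note: 100% = tunicamycin at 10 µg/mL and 0% = DMSO alone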
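Evaluation: % reporter activation, DMSO baseline versus tunicamycin full activation; System: CHO-CHOP luciferase reporter cell line; Input: 500 cells/well; Incubation: 6 h compound treatment, 37 °C; Measured by: Steady-Glo luciferase luminescence; Dosing: one dose, 10 µM in 0.5% DMSO; Buffer or medium: F12 medium, 10% FBS; Benchmarks: positive tunicamycin 10 µg/mL, negative DMSO alone.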
697 NFkB inh – inhibitors of PMA/ionomycin-induced NF-kB reporter, 697 cells, primary screen, B-cell NF-kB inhibitor project, cell-based, luminescence, uHTS. inhibition, % at 4 µM. 697 B-cell NF-kB luciferase reporter, 16 h. 330,000 compounds, 0.33% hits; in the data active = inhibition above about 35%
CHOP inhibitor – inhibitors of CHOP promoter induction, primary screen, cell-based, unfolded protein response, luciferase reporter; CHO-K1 CHOP-promoter luciferase, tunicamycin-induced, 15-18 h; inhibition, % at 10 µM; 220,000 compounds, 3.8% hits;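 active = compounds that reduced the stress-induced luciferase reporter signal by more than about 70% of percent inhibition, limit read from the data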;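 note: 0% = tunicamycin plus vehicle and 100% = wells without tunicamycin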
Gli-Sufu block – Gli-Sufu pathway antagonists, primary screen, luciferase luminescence, Sufu-KO-LIGHT cells, uHTS. Sufu-KO-LIGHT fibroblasts, Gli luciferase reporter luminescence. inhibition, % at 5 µM. 340,000 compounds, 0.74% hits. AID 588413, 2011;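 active = inhibition above about 55%, limit read from the data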;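 note: 0% = DMSO-treated cells and 100% = wells with medium but no cells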
Active calls of the source: *; · = no result shown.

SMILES | XBP1 UPR activ | Jurkat NFkB inh | CHOP UPR activ | 697 NFkB inh | CHOP inhibitor | Gli-Sufu block
COC(=O)/C(C#N)=C/c1c(Oc2cccc(C)c2C)nc2ccccn2c1=O | 8.0 | 20.2 | -0.6 | 6.3 | 86.4* | 1.3
C/C=C/C(=O)Nc1nnc(-c2ccccc2C)s1 | 0.1 | -14.5 | 7.1 | -4.4 | 84.5* | -4.2
Cc1[nH]c(C(=O)N/N=C/c2ccc(C(=O)O)cc2)c(C)c1C(=O)N/N=C/c1ccc(C(=O)O)cc1 | -1.4 | -8.7 | -0.9 | 10.4 | 5.1 | -4.8
Cc1nc(N)nc(N)c1Oc1ccc(Cl)cc1 | · | · | · | · | · | 7.0
S=C(Nc1ccc(Oc2ccccc2)cc1)NC1CCCCCC1 | · | · | · | · | 36.8 | 15.4
C/C(=N\NC(=O)CNC(=O)C(c1ccccc1)c1ccccc1)c1ccc(C(C)(C)C)cc1 | 22.0 | 1.3 | 1.5 | 4.1 | 86.3* | -16.1
COc1cccc(C(=O)N/N=C(/c2ccccc2)c2ccccn2)c1 | 1.9 | 27.1 | 22.0 | -44.4 | 64.9 | 81.2*
CCCCc1c(C)c2cc(C)ccc2[nH]c1=O | -0.2 | -13.5 | -2.0 | -19.7 | 78.9* | -1.9
CCCCN(Cc1ccco1)C(=O)c1cc2c(=O)[nH]c3ccc(C)cc3c2s1 | 3.8 | -1.3 | -1.9 | -3.3 | 72.7* | 11.6
CN(CC(=O)Nc1cccc(F)c1)C(=O)c1ccccc1CCc1ccccc1 | -3.6 | -5.2 | -1.0 | 2.6 | · | -0.1
Cc1ccc(NC(=O)c2sccc2SCc2cccc(C(F)(F)F)c2)cc1 | 0.0 | -0.8 | 0.0 | -8.8 | 80.5* | -3.2
COc1ccc2ccccc2c1C(O)c1nccn1C (centres undefined) | 1.9 | 3.7 | 0.8 | -1.1 | 83.6* | 15.1
Cc1cc(N2CCN(c3ccc(F)cc3)CC2)nc2cc(O)ccc12 | 2.8 | 13.0 | -0.3 | -11.5 | 81.6* | 13.1
Cc1ccc(C)c(N2CCN(C(=O)c3ccc(NC4=NC5CS(=O)(=O)CC5S4)cc3)CC2)c1 (centres undefined) | -3.3 | 7.6 | 1.1 | 6.2 | · | -0.1
CNC(=O)c1c(NC(=O)c2ccc(N3C(=O)CCC3=O)cc2)sc2c1CCC(C)C2 (centres undefined) | 1.5 | -17.7 | -1.5 | 0.1 | · | 1.5
Cc1ccccc1C(=O)Nc1sc2c(c1C(=O)O)CCC2 | -1.7 | -13.5 | -0.8 | -10.5 | 85.2* | 2.0
CN(C)c1cccc(NC2=CC(=[N+]3CCOCC3)CC(C)(C)C2)c1 | 0.4 | 8.2 | -1.1 | -6.7 | 19.0 | 12.1
CS(=O)(=O)c1ccc(-c2csc(-c3cccnc3)n2)cc1 | 0.3 | -26.4 | 1.8 | -26.2 | · | 0.1
CCCCC(=O)N(CCOC)c1nnc(-c2ccccc2C)s1 | 3.9 | -6.9 | 1.7 | 3.4 | 73.5* | 8.1
CCOC(=O)c1cnc(SCC(=O)Nc2sc(C)c(C)c2C#N)nc1N | 3.3 | -19.3 | 1.9 | -27.2 | 71.3* | 8.4
CC(=O)C(C(c1ccccc1)c1c[nH]c2ccccc12)[N+](=O)[O-] (centres undefined) | -1.2 | 6.8 | -0.9 | -18.3 | · | 0.9
CCN(CC(O)Cn1c2ccccc2c2ccccc21)S(=O)(=O)c1ccc(F)cc1 (centres undefined) | -0.9 | 7.2 | 0.5 | 15.9 | 70.1* | 0.7
Cc1cc(C)c2c(n1)SCC(=O)N2CC(=O)Nc1ccc(Br)c(C)c1 | -3.5 | 9.0 | 4.4 | -13.2 | · | -3.5
COc1cc(OC)cc(C(=O)N[C@H](C(=O)OCC(=O)c2ccc(C)c([N+](=O)[O-])c2)C(C)C)c1 | -4.4 | 6.4 | -0.7 | 11.0 | · | -19.7
O=C(CCN1C(=O)c2ccccc2S1(=O)=O)Nc1ccc(F)c(F)c1F | -1.7 | 2.0 | 0.1 | 10.2 | · | 0.9
COc1ccccc1CCC(=O)Nc1ccc(S(=O)(=O)Nc2cc(C)nc(C)n2)cc1 | -4.0 | -7.0 | 2.2 | -14.6 | · | -1.5
CN(C)c1ccc(NC(=O)C(=O)NCCOc2ccccc2)cc1 | -0.2 | -4.6 | -0.8 | 12.9 | 70.2* | -16.3

Compound activity: PubChem BioAssay, several laboratories
